According to ChEMBL document CHEMBL1144932, “Design, synthesis, and biological properties of new bis(acridine-4-carboxamides) as anticancer agents” (J Med Chem, 2003):

Experiments:
[1] = species on record: Homo sapiens; test: In vitro cytotoxic activity against human colon adenocarcinoma (HT-29).; assay type: functional
Outline: (§1)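 HT29 cells were seeded at 2.5 × 10^4 cells/mL of medium and drug solutions were added. Exposure lasted 144 h. IC50 is the drug concentration inhibiting cell growth by 50%. Assays were run in triplicate.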

[2] = Apparent equilibrium constant for DNA binding (G-C); assay type: ADME
Outline: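 Ethidium displacement at pH 7.0 in buffer of 10 mM Na2HPO4, 10 mM NaH2PO4, 1 mM EDTA with 1.26 μM ethidium bromide and 1 μM CT-DNA, [poly(dA-dT)]2 or [poly(dG-dC)]2. Drug stock (~5 mM in DMSO) added serially. Fluorescence read at 20 °C, excitation 546 nm, emission 595 nm. C50 is the mean of three determinations. Kapp = 1.26/C50 × 10^7.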

[3] = system: MCF7; test: Percent growth of breast MCF-7 cell line at compound concentration 10e-6 was determined; assay type: functional, Homo sapiens
Outline: (§2)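 Cells in the NCI panel were exposed for 48 h to 10^-8, 10^-6 and 10^-4 or 10^-5 M drug. Growth is given as percent of untreated control (100%). Negative values are the percent of cells killed relative to the initial cell number.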

[4] = system: MCF7; test: Percent growth of breast MCF-7 cell line at compound concentration 10e-8 was determined; assay type: functional, Homo sapiens; outline: as §2
[5] = system: MCF7; test: Percent growth of breast MCF-7 cell line at compound concentration 10e-5 was determined; assay type: functional, Homo sapiens; outline: as §2
[6] = system: HCT-116; test: Percent growth of colon HCT116 cell line at compound concentration 10e-5 was determined; assay type: functional, Homo sapiens; outline: as §2
[7] = system: HCT-116; test: Percent growth of colon HCT116 cell line at compound concentration 10e-6 was determined; assay type: functional, Homo sapiens; outline: as §2
[8] = system: HCT-116; test: Percent growth of colon HCT116 cell line at compound concentration 10e-8 was determined; assay type: functional, Homo sapiens; outline: as §2
[9] = system: NCI-H460; test: Percent growth of lung-NSC NCI-H460 cell line at compound concentration 10e-5 was determined; assay type: functional, Homo sapiens; outline: as §2
[10] = system: NCI-H460; test: Percent growth of lung-NSC NCI-H460 cell line at compound concentration 10e-6 was determined; assay type: functional, Homo sapiens; outline: as §2
[11] = system: RPMI-8226; test: Percent growth of leukemia RPMI-8226 cell line at compound concentration 10e-5 was determined; assay type: functional, Homo sapiens; outline: as §2
[12] = system: RPMI-8226; test: Percent growth of leukemia RPMI-8226 cell line at compound concentration 10e-6 was determined; assay type: functional, Homo sapiens; outline: as §2
[13] = system: RPMI-8226; test: Percent growth of leukemia RPMI-8226 cell line at compound concentration 10e-8 was determined; assay type: functional, Homo sapiens; outline: as §2
[14] = system: NCI-H460; test: Percent growth of lung-NSC NCI-H460 cell line at compound concentration 10e-8 was determined; assay type: functional, Homo sapiens; outline: as §2
[15] = system: LOX IMVI; test: Percent growth of melanoma LOX IMVI cell line at compound concentration 10e-5 was determined; assay type: functional, Homo sapiens; outline: as §2
[16] = system: LOX IMVI; test: Percent growth of melanoma LOX IMVI cell line at compound concentration 10e-6 was determined; assay type: functional, Homo sapiens; outline: as §2
[17] = system: LOX IMVI; test: Percent growth of melanoma LOX IMVI cell line at compound concentration 10e-8 was determined; assay type: functional, Homo sapiens; outline: as §2
[18] = system: OVCAR-4; test: Percent growth of ovarian OVCAR-4 cell line at compound concentration 10e-5 was determined; assay type: functional, Homo sapiens; outline: as §2
[19] = system: OVCAR-4; test: Percent growth of ovarian OVCAR-4 cell line at compound concentration 10e-8 was determined; assay type: functional, Homo sapiens; outline: as §2
[20] = system: 786-0; test: Percent growth of renal 786-0 cell line at compound concentration 10e-5 was determined; assay type: functional, Homo sapiens; outline: as §2
[21] = system: 786-0; test: Percent growth of renal 786-0 cell line at compound concentration 10e-6 was determined; assay type: functional, Homo sapiens; outline: as §2
[22] = system: 786-0; test: Percent growth of renal 786-0 cell line at compound concentration 10e-8 was determined; assay type: functional, Homo sapiens; outline: as §2
[23] = system: DU-145; test: Percent growth of prostate DU-145 cell line at compound concentration 10e-5 was determined; assay type: functional, Homo sapiens; outline: as §2
[24] = system: DU-145; test: Percent growth of prostate DU-145 cell line at compound concentration 10e-6 was determined; assay type: functional, Homo sapiens; outline: as §2
[25] = system: DU-145; test: Percent growth of prostate DU-145 cell line at compound concentration 10e-8 was determined; assay type: functional, Homo sapiens; outline: as §2
[26] = system: SNB-19; test: Percent growth of CNS SNB-19 cell line at compound concentration 10e-5 was determined; assay type: functional, Homo sapiens; outline: as §2
[27] = system: SNB-19; test: Percent growth of CNS SNB-19 cell line at compound concentration 10e-6 was determined; assay type: functional, Homo sapiens; outline: as §2
[28] = system: SNB-19; test: Percent growth of CNS SNB-19 cell line at compound concentration 10e-8 was determined; assay type: functional, Homo sapiens; outline: as §2
[29] = system: OVCAR-4; test: Percent growth of ovarian OVCAR-4 cell line at compound concentration 10e-6 was determined; assay type: functional, Homo sapiens; outline: as §2
[30] = species on record: Homo sapiens; test: In vitro cytotoxic activity against human colon adenocarcinoma (HT-29); assay type: functional; outline: as §1

`CN(C)CCNC(=O)c1ccc(NCCN(C)C)c2c(O)c3cc(O)ccc3nc12` showed an IC50 [1] of 2000 nM.
`CN(C)CCNC(=O)c1ccc(NCCN(C)CCNc2ccc(C(=O)NCCN(C)C)c3nc4ccccc4cc23)c2cc3ccccc3nc12` showed a K app [2] of 7.2e+06 M⁻¹ and an IC50 [1] of 470 nM.
For `CN(C)CCNC(=O)c1ccc(NCCN(C)CCNc2ccc(C(=O)NCCN(C)C)c3nc4ccc(O)cc4c(O)c23)c2c(O)c3cc(O)ccc3nc12`, the K app [2] was 1.4e+07 M⁻¹ and the IC50 [1] was over 10000 nM.
With `COc1ccc2nc3c(C(=O)NCCN(C)C)ccc(NCCCN(C)CCCNc4ccc(C(=O)NCCN(C)C)c5nc6ccc(OC)cc6c(O)c45)c3c(O)c2c1` the K app [2] was 1.4e+08 M⁻¹ and the IC50 [1] was 39 nM.
In the case of `CN(C)CCNC(=O)c1ccc(NCCN(C)C)c2cc3ccccc3nc12`, the K app [2] is reported as 2.3e+08 M⁻¹ and the IC50 [1] is reported as 7 nM.
In the case of `CN(C)CCNC(=O)c1ccc(NCCCN(C)CCCNc2ccc(C(=O)NCCN(C)C)c3nc4ccc([N+](=O)[O-])cc4c(O)c23)c2c(O)c3cc([N+](=O)[O-])ccc3nc12`, the K app [2] is reported as 2.3e+08 M⁻¹, the Growth [3] is reported as 0% and the Growth [4] is reported as 26%. For the same compound, the Growth [5] was -86%, the Growth [6] was -94% and the Growth [7] was -5%. It also gave a Growth [8] of 31%, an IC50 [1] of under 0.1 nM and a Growth [9] of -95%. The Growth [10] was -31%, the Growth [11] was -58% and the Growth [12] was -44%. The Growth [13] was 12%, the Growth [14] was 28% and the Growth [15] was -93%. For the same compound, the Growth [16] was -40%, the Growth [17] was 28% and the Growth [18] was -72%. For the same compound, the Growth [19] was 67%, the Growth [20] was -95% and the Growth [21] was 6%. The Growth [22] was 41%, the Growth [23] was -93% and the Growth [24] was -2%. It also gave a Growth [25] of 55%, a Growth [26] of -96% and a Growth [27] of -7%. It also gave a Growth [28] of 42% and a Growth [29] of 16%.
For `CN(C)CCNC(=O)c1ccc(NCCN(C)C)c2c(=O)c3ccccc3[nH]c12`, the IC50 [1] was 94 nM.
With `COc1ccc2nc3c(C(=O)NCCN(C)C)ccc(NCCN(C)C)c3c(O)c2c1` the IC50 [30] was 500 nM.
With `CN(C)CCNc1ccc(C(=O)NCCN(C)CCNC(=O)c2ccc(NCCN(C)C)c3c(O)c4ccccc4nc23)c2nc3ccccc3c(O)c12` the IC50 [1] was 480 nM.
`CN(C)CCNc1ccc(C(=O)NCCN(C)CCN(C)CCNC(=O)c2ccc(NCCN(C)C)c3c(O)c4ccccc4nc23)c2nc3ccccc3c(O)c12` gave an IC50 [1] of 290 nM.
With `CN(C)CCNc1ccc(C(=O)NCCCNC(=O)c2ccc(NCCN(C)C)c3c(O)c4ccccc4nc23)c2nc3ccccc3c(O)c12` the IC50 [1] was over 10000 nM.
With `CN(CCCNC(=O)c1ccc(Cl)c2c(O)c3ccccc3nc12)CCCNC(=O)c1ccc(Cl)c2c(O)c3ccccc3nc12` the IC50 [1] was 340 nM.
Compound `CN(C)CCNc1ccc(C(=O)NCCCN(C)CCCNC(=O)c2ccc(NCCN(C)C)c3c(O)c4cc(O)ccc4nc23)c2nc3ccc(O)cc3c(O)c12` has an IC50 [1] of 800 nM.
